The source made the active and inactive calls. No cut-off for these calls is given here.
What was measured:
[1] = system: Rattus norvegicus; assay: Cognitive enhancement in Sprague-Dawley rat assessed as improvement of scopolamine-impaired performance at 0.32 mg/kg, sc administered 30 mins before scopolamine challenge by novel object recognition assay; assay type: functional, organism-based; set-up: dose 0.32 mg/kg
Method in brief: (§1)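 Rats habituated to the arena 3 min on day 1. Next day, 10-15 per group dosed sc with vehicle or compound, then 30 min later vehicle or (-)-scopolamine 0.2 mg/kg sc. After 30 min more, two identical objects shown 3 min; 2.5 h later one novel and one familiar object for 3 min. Exploration time per object, mean ± SEM.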

[2] = biological target: T1, 5-hydroxytryptamine receptor 3A (Mus musculus, UniProt P23979); assay: Displacement of [3H]LY278584 from mouse 5HT3 receptor expressed in HEK293 cells; assay type: cell-based
T1 sequence (P23979 whole entry): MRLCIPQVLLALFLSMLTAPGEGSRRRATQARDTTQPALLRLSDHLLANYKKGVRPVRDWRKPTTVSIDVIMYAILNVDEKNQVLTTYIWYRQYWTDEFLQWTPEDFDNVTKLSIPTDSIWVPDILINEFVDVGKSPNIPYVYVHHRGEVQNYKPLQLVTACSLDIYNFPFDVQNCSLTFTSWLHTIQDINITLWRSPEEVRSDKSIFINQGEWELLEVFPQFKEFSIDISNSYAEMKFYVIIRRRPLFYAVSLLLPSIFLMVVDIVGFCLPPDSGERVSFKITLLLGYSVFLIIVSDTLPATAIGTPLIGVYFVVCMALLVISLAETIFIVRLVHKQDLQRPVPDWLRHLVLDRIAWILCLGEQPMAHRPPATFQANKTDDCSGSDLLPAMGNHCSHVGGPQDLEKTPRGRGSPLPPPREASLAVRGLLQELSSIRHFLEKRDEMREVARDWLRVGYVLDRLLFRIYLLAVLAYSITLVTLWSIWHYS
Method in brief: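 Mouse 5-HT3A in HEK293 cell homogenate, 20 mM Tris-HCl pH 7.4 with 154 mM NaCl. [3H]LY278584 1 nM final; nonspecific binding with 10 μM ICS205-930; 60 min at 37 °C, then filtration onto PEI-soaked GF/B. Ki by Cheng-Prusoff; mean of three six-point curves in triplicate in one assay; tropisetron standard.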

[3] = biological target: T2, 5-hydroxytryptamine receptor 3A (Homo sapiens, UniProt P46098); assay: […] at human 5HT3 receptor expressed in human skin epithelial cells assessed as stimulation of calcium flux by FLIPR assay; assay type: functional, cell-based, Epithelial cell
T2 sequence (P46098 whole entry): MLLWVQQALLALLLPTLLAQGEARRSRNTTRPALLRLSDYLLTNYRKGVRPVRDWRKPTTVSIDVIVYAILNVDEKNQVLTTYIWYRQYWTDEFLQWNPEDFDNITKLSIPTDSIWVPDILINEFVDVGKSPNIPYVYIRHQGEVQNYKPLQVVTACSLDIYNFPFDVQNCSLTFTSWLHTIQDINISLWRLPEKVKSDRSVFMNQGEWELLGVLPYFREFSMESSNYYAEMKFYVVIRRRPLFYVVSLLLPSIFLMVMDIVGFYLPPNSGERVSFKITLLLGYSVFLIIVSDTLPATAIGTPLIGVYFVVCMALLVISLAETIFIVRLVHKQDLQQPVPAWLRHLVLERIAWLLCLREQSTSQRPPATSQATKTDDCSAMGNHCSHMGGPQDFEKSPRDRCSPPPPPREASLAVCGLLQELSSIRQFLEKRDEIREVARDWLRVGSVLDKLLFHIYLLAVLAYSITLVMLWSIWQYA
Method in brief: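 Human 5-HT3A stably in human skin epithelial cells, plated 15 000 cells/well 2 days ahead; loaded 1 h at 37 °C with Fluo-4 (8 μM final), washed into HBSS with 20 mM Tris-HEPES, 1 μM atropine, 4 mM Ca2+, pH 7.4. Compound added 2 min, then 5-HT challenge (250 nM final) 2 min; FLIPR calcium read.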

[4] = system: CHO; assay: Toxicity in CHO cells assessed as induction of DNA fragments by in vitro micronucleus assay; assay type: cell-based, Cricetulus griseus; settings: chinese hamster
[5] = biological target: Neuronal acetylcholine receptor; alpha4/beta2 (Rattus norvegicus, UniProt P09483+P12390); assay: Displacement of [3H]nicotine from alpha4beta2 nAChR in rat brain homogenate; assay type: tissue-based
Sequence of Neuronal acetylcholine receptor; alpha4/beta2 (P09483 whole entry): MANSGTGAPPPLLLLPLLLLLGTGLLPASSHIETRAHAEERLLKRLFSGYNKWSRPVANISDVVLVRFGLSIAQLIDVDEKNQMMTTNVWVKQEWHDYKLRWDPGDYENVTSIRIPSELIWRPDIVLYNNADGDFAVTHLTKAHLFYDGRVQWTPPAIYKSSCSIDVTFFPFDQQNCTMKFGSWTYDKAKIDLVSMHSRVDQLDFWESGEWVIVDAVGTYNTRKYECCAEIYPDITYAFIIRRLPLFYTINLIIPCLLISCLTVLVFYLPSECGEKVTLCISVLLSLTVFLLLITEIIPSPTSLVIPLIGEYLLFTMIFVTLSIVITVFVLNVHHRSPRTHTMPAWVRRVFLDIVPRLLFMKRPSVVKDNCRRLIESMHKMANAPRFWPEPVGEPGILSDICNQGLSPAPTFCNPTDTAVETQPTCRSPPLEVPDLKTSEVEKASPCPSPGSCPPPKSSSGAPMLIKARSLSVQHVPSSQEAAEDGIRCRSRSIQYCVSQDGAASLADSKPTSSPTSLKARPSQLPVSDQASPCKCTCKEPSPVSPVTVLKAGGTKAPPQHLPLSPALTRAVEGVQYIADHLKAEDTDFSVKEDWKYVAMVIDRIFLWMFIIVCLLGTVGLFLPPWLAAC
Sequence of Neuronal acetylcholine receptor; alpha4/beta2 (P12390 whole entry): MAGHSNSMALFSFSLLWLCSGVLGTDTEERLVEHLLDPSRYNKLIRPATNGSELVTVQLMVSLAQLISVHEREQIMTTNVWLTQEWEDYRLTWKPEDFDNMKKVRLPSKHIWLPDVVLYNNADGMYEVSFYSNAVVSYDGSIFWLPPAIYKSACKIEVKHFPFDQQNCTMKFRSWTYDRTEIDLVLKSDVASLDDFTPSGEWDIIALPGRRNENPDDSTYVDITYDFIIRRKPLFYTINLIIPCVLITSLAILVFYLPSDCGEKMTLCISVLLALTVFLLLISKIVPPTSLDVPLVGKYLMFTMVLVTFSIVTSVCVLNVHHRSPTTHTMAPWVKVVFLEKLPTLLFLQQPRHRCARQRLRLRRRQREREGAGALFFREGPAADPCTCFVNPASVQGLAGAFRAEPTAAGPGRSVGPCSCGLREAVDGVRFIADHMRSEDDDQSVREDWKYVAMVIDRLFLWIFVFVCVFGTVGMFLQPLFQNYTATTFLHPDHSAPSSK
Method in brief: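 Rat brain homogenate membranes; [3H]nicotine used as radioligand. Ki taken as the average of a six-point dose-response curve run in triplicate.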

[6] = biological target: Neuronal acetylcholine receptor; alpha3/beta4 (Homo sapiens, UniProt P30926+P32297); assay: Displacement of [3H]epibatidine from alpha3beta4 nAChR expressed in IMR32 cells; assay type: cell-based, IMR-32
Sequence of Neuronal acetylcholine receptor; alpha3/beta4 (P30926 whole entry): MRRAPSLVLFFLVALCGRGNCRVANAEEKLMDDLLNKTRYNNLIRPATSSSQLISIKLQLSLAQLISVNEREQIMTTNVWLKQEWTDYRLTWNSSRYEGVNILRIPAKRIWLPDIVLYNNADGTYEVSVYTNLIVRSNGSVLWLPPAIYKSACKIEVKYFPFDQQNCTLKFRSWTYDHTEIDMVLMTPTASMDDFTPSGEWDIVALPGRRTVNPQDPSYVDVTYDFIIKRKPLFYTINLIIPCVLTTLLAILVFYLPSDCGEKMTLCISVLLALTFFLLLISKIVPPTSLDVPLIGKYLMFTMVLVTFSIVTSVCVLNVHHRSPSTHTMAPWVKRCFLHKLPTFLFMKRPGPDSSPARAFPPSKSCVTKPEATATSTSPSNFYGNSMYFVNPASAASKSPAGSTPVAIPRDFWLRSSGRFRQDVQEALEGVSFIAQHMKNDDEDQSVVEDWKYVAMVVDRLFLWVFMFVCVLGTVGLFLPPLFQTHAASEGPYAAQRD
Sequence of Neuronal acetylcholine receptor; alpha3/beta4 (P32297 whole entry): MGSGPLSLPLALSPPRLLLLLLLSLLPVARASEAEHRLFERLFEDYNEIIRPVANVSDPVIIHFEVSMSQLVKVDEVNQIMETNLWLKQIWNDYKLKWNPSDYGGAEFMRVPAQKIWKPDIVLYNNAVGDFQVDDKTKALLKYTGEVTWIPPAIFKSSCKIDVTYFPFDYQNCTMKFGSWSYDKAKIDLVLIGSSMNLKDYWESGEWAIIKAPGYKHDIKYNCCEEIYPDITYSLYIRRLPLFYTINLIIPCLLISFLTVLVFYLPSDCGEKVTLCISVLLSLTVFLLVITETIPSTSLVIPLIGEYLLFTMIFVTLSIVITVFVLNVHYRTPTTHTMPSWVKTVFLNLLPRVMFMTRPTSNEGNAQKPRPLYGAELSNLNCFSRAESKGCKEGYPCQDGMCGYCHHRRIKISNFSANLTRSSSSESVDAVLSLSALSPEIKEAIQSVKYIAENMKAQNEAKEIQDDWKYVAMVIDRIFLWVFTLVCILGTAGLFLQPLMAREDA
Method in brief: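 Alpha3β4 binding in IMR32 cells with [3H]epibatidine radioligand. Six-point concentration-response curve run in triplicate and averaged.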

[7] = Lipophilicity, log D at pH 7.4; assay type: physicochemical; settings: buffer
[8] = Permeability from apical to basolateral side in dog MDCK cells at 2 uM; assay type: ADME, cell-based, Canis lupus familiaris; settings: read-out: permeability
Method in brief: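 MS quantification of apical-to-basolateral transfer of compound at 2 μM across contiguous MDCK cell monolayers.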

[9] = Ratio of drug level in brain to plasma of rat at 1 mg/kg, sc after 40 mins; settings: brain and plasma
[10] = Oral bioavailability in rat; assay type: ADME, organism-based; settings: in vivo
[11] = system: Rattus norvegicus; assay: Cognitive enhancement in Sprague-Dawley rat assessed as reversal of amphetamine-induced auditory sensory gating deficit at 1 mg/kg, sc; assay type: functional, organism-based; set-up: dose 1 mg/kg
Method in brief: (§2)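 Male Sprague-Dawley rats (250-300 g) under chloral hydrate (400 mg/kg ip), femoral vein cannulated. CA3 hippocampal field potential recorded; auditory-evoked responses averaged over 50 stimulus pairs at 10 s interstimulus interval. Gating disrupted by d-amphetamine 1 mg/kg iv; compound sc. Read-out is reversal of the amphetamine deficit; PBS vehicle; two-tailed paired t-test.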

[12] = system: Rattus norvegicus; assay: Cognitive enhancement in Sprague-Dawley rat assessed as reversal of amphetamine-induced auditory sensory gating deficit at 0.03 mg/kg, sc; assay type: functional, organism-based; set-up: dose 0.03 mg/kg; method in brief: as §2
[13] = system: Rattus norvegicus; assay: Cognitive enhancement in sc dosed Sprague-Dawley rat assessed as reversal of amphetamine-induced auditory sensory gating deficits; assay type: functional; settings: read-out: MED; method in brief: as §2
[14] = system: Rattus norvegicus; assay: Cognitive enhancement in Sprague-Dawley rat assessed as augmentation of amphetamine-induced hippocampal theta oscillation at 1 mg/kg, sc; assay type: functional, organism-based; set-up: dose 1 mg/kg; settings: Hippocampus
[15] = system: Rattus norvegicus; assay: Cognitive enhancement in Sprague-Dawley rat assessed as improvement of scopolamine-impaired performance at 1 mg/kg, sc administered 30 mins before scopolamine challenge by novel object recognition assay; assay type: functional, organism-based; set-up: dose 1 mg/kg; method in brief: as §1

Compound: Cc1ccc2oc(N3CCN4CCC3CC4)nc2n1
- Activity [1]: Active
- Ki [2]: 0.269 µM
- IC50 [3]: 0.005 µM
- Activity [4]: Non-toxic
- Ki [5]: 1.35 µM
- Ki [6]: 5.37 µM
- logD [7]: 0.36
- Papp A→B at 2 µM [8]: 18 ×10⁻⁶ cm/s
- Kp at 40 min [9]: 1.5
- bioavailability [10]: 73%
- Activity [11]: Active
- Activity [12]: Active
- minimal effective dose [13]: 0.3 mg/kg
- Activity [14]: Active
- Activity [15]: Active
